Converted amounts (≈) assume the structure as drawn.
Columns and labels:
[1] = test system: Bifidobacterium animalis; test: Antimicrobial activity against Bifidobacterium animalis ATCC 27536; format: functional
Summary of the method: (§1)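 Broth microdilution in MRS plus 0.05% L-cysteine-HCl. Mid-log culture adjusted to OD650 0.1, giving about 2.5 × 10^4 to 5.0 × 10^4 CFU/well, then added to twofold serial dilutions of agent. Plates incubated anaerobically at 37°C for 18 h and read at OD650. MIC is the lowest concentration matching the uninoculated blank OD, taken as the median of four repeats.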

[2] = test system: Bifidobacterium bifidum; test: Antimicrobial activity against Bifidobacterium bifidum R0071; format: functional; summary of the method: as §1
[3] = test system: Bifidobacterium bifidum; test: Antimicrobial activity against Bifidobacterium bifidum ATCC 15696; format: functional; summary of the method: as §1
[4] = test system: Bifidobacterium bifidum; test: Antimicrobial activity against Bifidobacterium bifidum BB12; format: functional; summary of the method: as §1
[5] = test system: Bifidobacterium breve; test: Antimicrobial activity against Bifidobacterium breve ATCC 15700; format: functional; summary of the method: as §1
[6] = Antimicrobial activity against Bifidobacterium infantis ATCC 15697; format: functional, Bifidobacterium longum subsp. infantis; settings: Bifidobacterium longum; summary of the method: as §1
[7] = test system: Bifidobacterium longum; test: Antimicrobial activity against Bifidobacterium longum ATCC 15708; format: functional; summary of the method: as §1
[8] = test system: Bifidobacterium longum; test: Antimicrobial activity against Bifidobacterium longum R0175; format: functional; summary of the method: as §1
[9] = test system: Bifidobacterium longum; test: Antimicrobial activity against Bifidobacterium longum P/N 601377; format: functional; summary of the method: as §1
[10] = test system: Bifidobacterium pseudolongum; test: Antimicrobial activity against Bifidobacterium pseudolongum ATCC 25562; format: functional; summary of the method: as §1
[11] = test system: Bifidobacterium thermophilum; test: Antimicrobial activity against Bifidobacterium thermophilum ATCC 25866; format: functional; summary of the method: as §1
[12] = test system: Bifidobacterium breve; test: Antimicrobial activity against Bifidobacterium breve R0070; format: functional; summary of the method: as §1
[13] = test system: Bifidobacterium animalis; test: Antimicrobial activity against 60 min 1 M HCl-stressed Bifidobacterium animalis ATCC 27536 after 18 hrs; format: functional
Summary of the method: (§2)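 Mid-log MRS culture pelleted and resuspended in MRS broth brought to pH 2.0 with 1 M HCl, held anaerobically at 37°C for 60 min, then subcultured in MRS (pH 6.5) for 24 h anaerobically before MIC testing by broth microdilution (as for unstressed cells). Table footnote gives 18 h anaerobic regrowth after the stress. MIC is the median of four repetitions.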

[14] = test system: Bifidobacterium bifidum; test: Antimicrobial activity against 60 min 1 M HCl-stressed Bifidobacterium bifidum R0071 after 18 hrs; format: functional; summary of the method: as §2
[15] = test system: Bifidobacterium bifidum; test: Antimicrobial activity against 60 min 1 M HCl-stressed Bifidobacterium bifidum BB12 after 18 hrs; format: functional; summary of the method: as §2
[16] = test system: Bifidobacterium breve; test: Antimicrobial activity against 60 min 1 M HCl-stressed Bifidobacterium breve ATCC 15700 after 18 hrs; format: functional; summary of the method: as §2
[17] = test system: Bifidobacterium breve; test: Antimicrobial activity against 60 min 1 M HCl-stressed Bifidobacterium breve R0070 after 18 hrs; format: functional; summary of the method: as §2
[18] = Antimicrobial activity against 60 min 1 M HCl-stressed Bifidobacterium infantis ATCC 15697 after 18 hrs; format: functional, Bifidobacterium longum subsp. infantis; settings: Bifidobacterium longum; summary of the method: as §2
[19] = test system: Bifidobacterium longum; test: Antimicrobial activity against 60 min 1 M HCl-stressed Bifidobacterium longum ATCC 15707 after 18 hrs; format: functional; summary of the method: as §2
[20] = test system: Bifidobacterium longum; test: Antimicrobial activity against 60 min 1 M HCl-stressed Bifidobacterium longum R0175 after 18 hrs; format: functional; summary of the method: as §2
[21] = test system: Bifidobacterium longum; test: Antimicrobial activity against 60 min 1 M HCl-stressed Bifidobacterium longum P/N 601377 after 18 hrs; format: functional; summary of the method: as §2
[22] = test system: Bifidobacterium pseudolongum; test: Antimicrobial activity against 60 min 1 M HCl-stressed Bifidobacterium pseudolongum ATCC 25562 after 18 hrs; format: functional; summary of the method: as §2
[23] = test system: Bifidobacterium thermophilum; test: Antimicrobial activity against 60 min 1 M HCl-stressed Bifidobacterium thermophilum ATCC 25866 after 18 hrs; format: functional; summary of the method: as §2
[24] = test system: Bifidobacterium animalis; test: Antimicrobial activity against 90 mins oxgall-stressed Bifidobacterium animalis ATCC 27536 after 18 hrs; format: functional
Summary of the method: (§3)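 Cells pelleted from mid-log MRS culture and resuspended in MRS (initial pH 6.5) with 0.3% (wt/vol) oxgall for 90 min anaerobically at 37°C. They were then regrown in MRS pH 6.5 for 24 h (footnote: 18 h) anaerobically and tested for MIC by the same broth microdilution assay. Median of four repetitions.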

[25] = test system: Bifidobacterium bifidum; test: Antimicrobial activity against 90 mins oxgall-stressed Bifidobacterium bifidum R0071 after 18 hrs; format: functional; summary of the method: as §3
[26] = test system: Bifidobacterium bifidum; test: Antimicrobial activity against 90 mins oxgall-stressed Bifidobacterium bifidum ATCC 15696 after 18 hrs; format: functional; summary of the method: as §3
[27] = test system: Bifidobacterium bifidum; test: Antimicrobial activity against 90 mins oxgall-stressed Bifidobacterium bifidum BB12 after 18 hrs; format: functional; summary of the method: as §3
[28] = test system: Bifidobacterium breve; test: Antimicrobial activity against 90 mins oxgall-stressed Bifidobacterium breve ATCC 15700 after 18 hrs; format: functional; summary of the method: as §3
[29] = test system: Bifidobacterium breve; test: Antimicrobial activity against 90 mins oxgall-stressed Bifidobacterium breve R0070 after 18 hrs; format: functional; summary of the method: as §3
[30] = Antimicrobial activity against 90 mins oxgall-stressed Bifidobacterium infantis ATCC 15697 after 18 hrs; format: functional, Bifidobacterium longum subsp. infantis; settings: Bifidobacterium longum; summary of the method: as §3
[31] = test system: Bifidobacterium longum; test: Antimicrobial activity against 90 mins oxgall-stressed Bifidobacterium longum ATCC 15707 after 18 hrs; format: functional; summary of the method: as §3
[32] = test system: Bifidobacterium longum; test: Antimicrobial activity against 90 mins oxgall-stressed Bifidobacterium longum ATCC 15708 after 18 hrs; format: functional; summary of the method: as §3
[33] = test system: Bifidobacterium longum; test: Antimicrobial activity against Bifidobacterium longum ATCC 15707; format: functional; summary of the method: as §1
[34] = test system: Bifidobacterium longum; test: Antimicrobial activity against 90 mins oxgall-stressed Bifidobacterium longum R0175 after 18 hrs; format: functional; summary of the method: as §3
[35] = test system: Bifidobacterium longum; test: Antimicrobial activity against 90 mins oxgall-stressed Bifidobacterium longum P/N 601377 after 18 hrs; format: functional; summary of the method: as §3
[36] = test system: Bifidobacterium pseudolongum; test: Antimicrobial activity against 90 mins oxgall-stressed Bifidobacterium pseudolongum ATCC 25562 after 18 hrs; format: functional; summary of the method: as §3
[37] = test system: Bifidobacterium thermophilum; test: Antimicrobial activity against 90 mins oxgall-stressed Bifidobacterium thermophilum ATCC 25866 after 18 hrs; format: functional; summary of the method: as §3
[38] = test system: Bifidobacterium animalis; test: Antimicrobial activity against 90 mins hydrogen peroxide-stressed Bifidobacterium animalis ATCC 27536 after 18 hrs; format: functional
Summary of the method: (§4)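 Stress applied for 90 min at 37°C under anaerobic conditions, using MRS (initial pH 6.5) containing H2O2 at each strain's own inhibitory concentration. The H2O2 level was set beforehand by microplate tolerance testing. Challenged cells were regrown in MRS for 24 h (footnote: 18 h) before MIC testing by broth microdilution. Median of four repetitions.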

[39] = test system: Bifidobacterium bifidum; test: Antimicrobial activity against 90 mins hydrogen peroxide-stressed Bifidobacterium bifidum R0071 after 18 hrs; format: functional; summary of the method: as §4
[40] = test system: Bifidobacterium bifidum; test: Antimicrobial activity against 90 mins hydrogen peroxide-stressed Bifidobacterium bifidum BB12 after 18 hrs; format: functional; summary of the method: as §4
[41] = test system: Bifidobacterium breve; test: Antimicrobial activity against 90 mins hydrogen peroxide-stressed Bifidobacterium breve ATCC 15700 after 18 hrs; format: functional; summary of the method: as §4
[42] = test system: Bifidobacterium breve; test: Antimicrobial activity against 90 mins hydrogen peroxide-stressed Bifidobacterium breve R0070 after 18 hrs; format: functional; summary of the method: as §4
[43] = test system: Bifidobacterium longum; test: Antimicrobial activity against 90 mins hydrogen peroxide-stressed Bifidobacterium longum ATCC 15707 after 18 hrs; format: functional; summary of the method: as §4
[44] = test system: Bifidobacterium longum; test: Antimicrobial activity against 90 mins hydrogen peroxide-stressed Bifidobacterium longum ATCC 15708 after 18 hrs; format: functional; summary of the method: as §4
[45] = test system: Bifidobacterium longum; test: Antimicrobial activity against 90 mins hydrogen peroxide-stressed Bifidobacterium longum R0175 after 18 hrs; format: functional; summary of the method: as §4
[46] = test system: Bifidobacterium longum; test: Antimicrobial activity against 90 mins hydrogen peroxide-stressed Bifidobacterium longum P/N 601377 after 18 hrs; format: functional; summary of the method: as §4
[47] = test system: Bifidobacterium thermophilum; test: Antimicrobial activity against 90 mins hydrogen peroxide-stressed Bifidobacterium thermophilum ATCC 25866 after 18 hrs; format: functional; summary of the method: as §4

## Cc1onc(-c2ccccc2Cl)c1C(=O)N[C@@H]1C(=O)N2[C@@H]1SC(C)(C)[C@@H]2C(=O)O [CLOXACILLIN]
[1]
  MIC: 3.9 µg/mL (≈ 8.95 µM)
[2]
  MIC: 15.6 µg/mL (≈ 35.8 µM)
[3]
  MIC: 7.8 µg/mL (≈ 17.9 µM)
[4]
  MIC: 0.98 µg/mL (≈ 2.25 µM)
[5]
  MIC: 15.6 µg/mL (≈ 35.8 µM)
[6]
  MIC: 15.6 µg/mL (≈ 35.8 µM)
[7]
  MIC: 7.8 µg/mL (≈ 17.9 µM)
[8]
  MIC: 62.5 µg/mL (≈ 143 µM)
[9]
  MIC: 31.2 µg/mL (≈ 71.6 µM)
[10]
  MIC: 3.9 µg/mL (≈ 8.95 µM)
[11]
  MIC: 15.6 µg/mL (≈ 35.8 µM)
[12]
  MIC: 31.2 µg/mL (≈ 71.6 µM)
[13]
  MIC: 3.9 µg/mL (≈ 8.95 µM)
[14]
  MIC: 15.6 µg/mL (≈ 35.8 µM)
[15]
  MIC: 0.98 µg/mL (≈ 2.25 µM)
[16]
  MIC: 125 µg/mL (≈ 287 µM)
[17]
  MIC: 15.6 µg/mL (≈ 35.8 µM)
[18]
  MIC: 125 µg/mL (≈ 287 µM)
[19]
  MIC: 15.6 µg/mL (≈ 35.8 µM)
[20]
  MIC: 0.98 µg/mL (≈ 2.25 µM)
[21]
  MIC: 0.98 µg/mL (≈ 2.25 µM)
[22]
  MIC: 0.98 µg/mL (≈ 2.25 µM)
[23]
  MIC: 31.2 µg/mL (≈ 71.6 µM)
[24]
  MIC: 125 µg/mL (≈ 287 µM)
[25]
  MIC: 62.5 µg/mL (≈ 143 µM)
[26]
  MIC: 62.5 µg/mL (≈ 143 µM)
[27]
  MIC: 1.9 µg/mL (≈ 4.36 µM)
[28]
  MIC: 3.9 µg/mL (≈ 8.95 µM)
[29]
  MIC: 31.2 µg/mL (≈ 71.6 µM)
[30]
  MIC: 125 µg/mL (≈ 287 µM)
[31]
  MIC: 125 µg/mL (≈ 287 µM)
[32]
  MIC: 125 µg/mL (≈ 287 µM)
[33]
  MIC: 15.6 µg/mL (≈ 35.8 µM)
[34]
  MIC: 125 µg/mL (≈ 287 µM)
[35]
  MIC: 62.5 µg/mL (≈ 143 µM)
[36]
  MIC: 62.5 µg/mL (≈ 143 µM)
[37]
  MIC: 62.5 µg/mL (≈ 143 µM)
[38]
  MIC: 3.9 µg/mL (≈ 8.95 µM)
[39]
  MIC: 31.2 µg/mL (≈ 71.6 µM)
[40]
  MIC: 1.9 µg/mL (≈ 4.36 µM)
[41]
  MIC: 3.9 µg/mL (≈ 8.95 µM)
[42]
  MIC: 15.6 µg/mL (≈ 35.8 µM)
[43]
  MIC: 0.98 µg/mL (≈ 2.25 µM)
[44]
  MIC: 7.8 µg/mL (≈ 17.9 µM)
[45]
  MIC: 31.2 µg/mL (≈ 71.6 µM)
[46]
  MIC: 31.2 µg/mL (≈ 71.6 µM)
[47]
  MIC: 7.8 µg/mL (≈ 17.9 µM)

Source: ChEMBL document CHEMBL1142148, “Antibiotic susceptibility profile of bifidobacteria as affected by oxgall, acid, and hydrogen peroxide stress” (2007)
